From ChEMBL document CHEMBL4261634, “Design and optimization of 2,3-dihydrobenzo[b][1,4]dioxine propanoic acids as novel GPR40 agonists with improved pharmacokinetic and safety profiles” (Bioorg Med Chem, 2018)
Calls of active or inactive are those of the source. The calls are words filed in the database; no cut-off is given here.

Tests used:
[1] = target: ATP-binding cassette sub-family C member 2 (Homo sapiens, UniProt Q92887); assay: Inhibition of human MRP2
[2] = Elimination half life in Sprague-Dawley rat at 1 mg/kg, iv by LC-ESI-MS analysis; format: ADME, organism-based; conditions: in vivo, read-out: beta t1/2 (converted)
Method in brief: (§1)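 SD rats dosed orally (3 or 10 mg/kg) or by intravenous injection (1 mg/kg). Plasma PK parameters derived per route: Cmax, AUC0-t, Tmax, t1/2 and F after oral dosing; CL, AUC0-t, MRT, t1/2 and Vdss after iv dosing. Mean ± SD from three independent experiments (n = 3).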

[3] = tested on: Hepatocyte; assay: Toxicity in sandwich-cultured Sprague-Dawley rat hepatocytes assessed as inhibition of hepatobiliary transport by measuring biliary excretion index at 5 to 40 uM after 15 mins in presence of d8-TCA by LC-MS/MS analysis; format: cell-based; conditions: 0.25 h
Method in brief: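 Sandwich-cultured rat hepatocytes incubated with compound and d8-TCA in standard (Ca2+-containing) or Ca2+-free buffer. Cellular d8-TCA measured, and the biliary excretion index calculated as the fraction of accumulated bile acid excreted into bile. Mean of three independent experiments.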

[4] = Clearance in Sprague-Dawley rat at 1 mg/kg, iv by LC-ESI-MS analysis; format: ADME, organism-based; conditions: in vivo; method in brief: as §1
[5] = tested on: Rattus norvegicus; assay: Subacute toxicity in Sprague-Dawley rat assessed as effect on behavior at 50 to 100 mg/kg, po administered once daily for 2 weeks; format: organism-based; conditions: in vivo, 336 h
Method in brief: (§2)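 SD rats dosed orally once daily for two weeks at 50 mg/kg and 100 mg/kg. Subacute toxicity was assessed over the dosing period from survival rate, behaviour, food intake and organ coefficients.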

[6] = target: T1, Cytochrome P450 1A2 (Homo sapiens, UniProt P05177); assay: Inhibition of CYP1A2 (unknown origin); format: ADME
T1 sequence (P05177 whole entry): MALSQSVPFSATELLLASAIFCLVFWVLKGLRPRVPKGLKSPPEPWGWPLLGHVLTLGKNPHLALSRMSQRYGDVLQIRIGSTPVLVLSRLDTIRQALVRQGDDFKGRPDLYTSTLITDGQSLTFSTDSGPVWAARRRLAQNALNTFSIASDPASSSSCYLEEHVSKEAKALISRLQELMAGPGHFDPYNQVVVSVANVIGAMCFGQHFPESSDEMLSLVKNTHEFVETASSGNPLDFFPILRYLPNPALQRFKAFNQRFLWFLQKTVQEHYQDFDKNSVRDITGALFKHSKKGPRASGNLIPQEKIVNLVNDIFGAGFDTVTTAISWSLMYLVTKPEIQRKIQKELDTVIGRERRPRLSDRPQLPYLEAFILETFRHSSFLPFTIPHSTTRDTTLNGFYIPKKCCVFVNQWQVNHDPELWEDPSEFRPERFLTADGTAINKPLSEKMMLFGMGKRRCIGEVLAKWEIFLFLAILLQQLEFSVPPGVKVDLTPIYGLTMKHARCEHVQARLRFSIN

[7] = tested on: Salmonella typhimurium; assay: Mutagenicity in Salmonella typhimurium by Ames test; format: toxicity, organism-based; conditions: salmonella enterica subsp. enterica serovar typhimurium
[8] = target: Cytochrome P450 2D6 (Homo sapiens, UniProt P10635); assay: Inhibition of CYP2D6 (unknown origin); format: ADME
Cytochrome P450 2D6, sequence (P10635 whole entry): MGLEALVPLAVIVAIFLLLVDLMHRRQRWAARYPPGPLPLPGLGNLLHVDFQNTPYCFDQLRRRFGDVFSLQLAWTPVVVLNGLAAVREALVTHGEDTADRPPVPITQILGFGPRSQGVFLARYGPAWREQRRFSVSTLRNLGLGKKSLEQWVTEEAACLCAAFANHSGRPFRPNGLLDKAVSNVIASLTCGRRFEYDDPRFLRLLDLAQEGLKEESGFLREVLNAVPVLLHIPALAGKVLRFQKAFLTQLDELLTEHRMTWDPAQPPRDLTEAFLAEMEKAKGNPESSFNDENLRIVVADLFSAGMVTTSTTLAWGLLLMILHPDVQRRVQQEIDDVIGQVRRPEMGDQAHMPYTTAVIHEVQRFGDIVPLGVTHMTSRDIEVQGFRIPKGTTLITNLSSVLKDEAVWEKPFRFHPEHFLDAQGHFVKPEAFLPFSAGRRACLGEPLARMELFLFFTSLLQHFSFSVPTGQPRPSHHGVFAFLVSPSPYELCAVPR

[9] = target: T2, Free fatty acid receptor 3 (Homo sapiens) (UniProt O14843); assay: Agonist activity at GPR41 (unknown origin) up to 100 uM; format: functional
T2 sequence (whole entry): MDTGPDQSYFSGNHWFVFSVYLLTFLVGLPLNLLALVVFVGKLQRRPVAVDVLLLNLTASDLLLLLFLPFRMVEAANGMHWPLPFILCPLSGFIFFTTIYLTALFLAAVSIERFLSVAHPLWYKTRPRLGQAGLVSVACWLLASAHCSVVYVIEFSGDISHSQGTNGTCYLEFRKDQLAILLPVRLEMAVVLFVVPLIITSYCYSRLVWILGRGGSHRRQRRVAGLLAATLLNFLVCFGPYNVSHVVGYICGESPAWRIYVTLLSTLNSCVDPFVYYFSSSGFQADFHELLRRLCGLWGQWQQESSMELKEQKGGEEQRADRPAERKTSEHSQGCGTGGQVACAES

[10] = tested on: Rattus norvegicus; assay: Subacute toxicity in Sprague-Dawley rat assessed as effect on survival rate at 50 to 100 mg/kg, po administered once daily for 2 weeks; format: organism-based; conditions: in vivo, 336 h; method in brief: as §2
[11] = tested on: Rattus norvegicus; assay: Antidiabetic activity in Sprague-Dawley rat assessed as reduction in blood glucose AUC (0 to 60 mins) at 10 to 20 mg/kg, po administered 60 mins prior to glucose challenge by OGTT; format: functional, organism-based
Method in brief: (§3)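 OGTT in SD rats: compound given orally 60 min before a 3.0 g/kg glucose challenge. Blood glucose followed over time, and AUC0-60min or AUC0-120min calculated versus vehicle group. Mean ± SD, n = 8.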

[12] = MRT in Sprague-Dawley rat at 1 mg/kg, iv by LC-ESI-MS analysis; format: ADME, organism-based; conditions: in vivo; method in brief: as §1
[13] = AUC (0 to t) in Sprague-Dawley rat at 1 mg/kg, iv by LC-ESI-MS analysis; format: ADME, organism-based; conditions: in vivo; method in brief: as §1
[14] = Oral bioavailability in Sprague-Dawley rat at 3 mg/kg by LC-ESI-MS analysis; format: ADME, organism-based; conditions: in vivo; method in brief: as §1
[15] = Cmax in Sprague-Dawley rat at 3 mg/kg, po by LC-ESI-MS analysis; format: ADME, organism-based; set-up: dose 3 mg/kg, route oral; conditions: in vivo; method in brief: as §1
[16] = target: Cytochrome P450 2C9 (Homo sapiens, UniProt P11712); assay: Inhibition of CYP2C9 (unknown origin); format: ADME
Cytochrome P450 2C9, sequence (P11712 whole entry): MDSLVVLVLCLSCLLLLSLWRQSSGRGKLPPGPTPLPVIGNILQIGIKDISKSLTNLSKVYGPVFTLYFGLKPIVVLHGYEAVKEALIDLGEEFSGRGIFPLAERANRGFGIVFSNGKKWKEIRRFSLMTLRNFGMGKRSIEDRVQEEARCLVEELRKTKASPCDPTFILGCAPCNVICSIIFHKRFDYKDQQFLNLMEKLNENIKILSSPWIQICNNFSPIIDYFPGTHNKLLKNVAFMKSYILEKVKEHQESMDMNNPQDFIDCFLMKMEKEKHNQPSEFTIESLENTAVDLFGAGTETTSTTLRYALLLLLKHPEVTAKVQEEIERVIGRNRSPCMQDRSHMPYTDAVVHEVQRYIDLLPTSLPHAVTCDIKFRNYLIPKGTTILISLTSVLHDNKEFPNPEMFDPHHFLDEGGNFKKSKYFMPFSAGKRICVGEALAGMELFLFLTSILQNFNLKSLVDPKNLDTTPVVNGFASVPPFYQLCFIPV

[17] = target: T3, Solute carrier organic anion transporter family member 1B3 (Homo sapiens, UniProt Q9NPD5); assay: Inhibition of human OATP1B3; format: ADME
T3 sequence (Q9NPD5 whole entry): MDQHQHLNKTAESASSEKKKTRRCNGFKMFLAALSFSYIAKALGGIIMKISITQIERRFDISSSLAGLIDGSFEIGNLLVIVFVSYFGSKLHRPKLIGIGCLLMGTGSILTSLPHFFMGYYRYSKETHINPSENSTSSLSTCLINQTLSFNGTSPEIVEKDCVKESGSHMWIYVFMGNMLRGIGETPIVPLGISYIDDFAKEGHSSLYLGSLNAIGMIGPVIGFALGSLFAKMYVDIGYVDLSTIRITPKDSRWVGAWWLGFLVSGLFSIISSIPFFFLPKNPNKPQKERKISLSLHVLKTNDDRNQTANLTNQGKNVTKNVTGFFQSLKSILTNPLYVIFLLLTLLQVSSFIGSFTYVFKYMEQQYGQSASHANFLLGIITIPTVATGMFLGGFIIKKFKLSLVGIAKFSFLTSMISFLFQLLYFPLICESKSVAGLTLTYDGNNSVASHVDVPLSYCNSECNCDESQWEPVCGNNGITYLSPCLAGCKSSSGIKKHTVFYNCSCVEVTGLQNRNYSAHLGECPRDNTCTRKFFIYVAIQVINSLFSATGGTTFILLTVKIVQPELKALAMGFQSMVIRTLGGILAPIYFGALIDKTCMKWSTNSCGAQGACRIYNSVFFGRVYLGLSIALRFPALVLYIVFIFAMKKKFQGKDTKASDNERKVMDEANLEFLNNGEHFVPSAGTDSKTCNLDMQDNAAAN

[18] = tested on: Rattus norvegicus; assay: Antidiabetic activity in Sprague-Dawley rat assessed as reduction in blood glucose excursion at 10 to 20 mg/kg, po administered 60 mins prior to glucose challenge by OGTT; format: functional, organism-based; method in brief: as §3

ATP-binding cassette sub-family C member 2, sequence (Q92887 whole entry): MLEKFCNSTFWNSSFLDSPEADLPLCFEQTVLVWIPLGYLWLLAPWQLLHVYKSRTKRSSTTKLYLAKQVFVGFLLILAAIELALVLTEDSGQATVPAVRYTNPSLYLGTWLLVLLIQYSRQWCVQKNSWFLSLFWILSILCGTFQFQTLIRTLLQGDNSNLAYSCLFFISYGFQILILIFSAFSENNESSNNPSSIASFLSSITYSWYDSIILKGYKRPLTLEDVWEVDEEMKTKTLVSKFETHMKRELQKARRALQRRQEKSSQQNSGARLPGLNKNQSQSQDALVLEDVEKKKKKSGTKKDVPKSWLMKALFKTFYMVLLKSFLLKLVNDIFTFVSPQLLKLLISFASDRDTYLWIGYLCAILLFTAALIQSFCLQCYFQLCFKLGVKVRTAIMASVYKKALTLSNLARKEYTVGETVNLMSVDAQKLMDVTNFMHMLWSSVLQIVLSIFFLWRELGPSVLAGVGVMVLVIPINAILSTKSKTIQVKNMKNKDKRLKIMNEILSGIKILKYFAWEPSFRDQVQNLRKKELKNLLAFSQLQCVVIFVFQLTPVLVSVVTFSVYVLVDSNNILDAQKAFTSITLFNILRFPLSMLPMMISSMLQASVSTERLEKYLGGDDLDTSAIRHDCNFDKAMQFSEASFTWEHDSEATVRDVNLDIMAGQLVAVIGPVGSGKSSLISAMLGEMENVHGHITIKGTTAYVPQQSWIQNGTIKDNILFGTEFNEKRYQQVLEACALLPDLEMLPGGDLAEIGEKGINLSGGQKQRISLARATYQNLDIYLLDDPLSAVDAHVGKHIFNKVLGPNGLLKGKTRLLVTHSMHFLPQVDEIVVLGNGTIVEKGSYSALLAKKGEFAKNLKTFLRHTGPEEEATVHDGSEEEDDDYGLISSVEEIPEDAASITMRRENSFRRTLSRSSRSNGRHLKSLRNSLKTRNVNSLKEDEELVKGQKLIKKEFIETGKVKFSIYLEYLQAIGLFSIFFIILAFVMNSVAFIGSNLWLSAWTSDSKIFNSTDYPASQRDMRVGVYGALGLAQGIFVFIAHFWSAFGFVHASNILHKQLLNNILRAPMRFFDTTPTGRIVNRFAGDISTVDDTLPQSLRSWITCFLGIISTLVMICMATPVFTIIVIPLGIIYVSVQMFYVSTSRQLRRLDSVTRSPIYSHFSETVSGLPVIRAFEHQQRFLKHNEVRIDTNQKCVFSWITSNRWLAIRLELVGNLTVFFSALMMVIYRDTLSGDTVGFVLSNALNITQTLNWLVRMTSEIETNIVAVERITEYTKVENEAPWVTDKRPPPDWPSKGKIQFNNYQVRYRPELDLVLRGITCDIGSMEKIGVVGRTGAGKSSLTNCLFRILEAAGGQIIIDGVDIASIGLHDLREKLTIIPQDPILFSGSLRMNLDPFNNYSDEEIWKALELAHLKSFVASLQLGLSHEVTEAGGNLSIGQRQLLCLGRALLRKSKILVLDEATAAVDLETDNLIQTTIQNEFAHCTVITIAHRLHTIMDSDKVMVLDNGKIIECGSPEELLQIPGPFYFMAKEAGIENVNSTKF

SMILES: CC#C[C@@H](CC(=O)O)c1ccc(OC[C@H]2COc3ccc(Cl)cc3O2)cc1
- IC50 [1]: > 100 µM
- half-life [2]: 13.2 h
- Activity [3]: Non-Toxic
- clearance [4]: 0.17 mL/min/kg
- Activity [5]: Non-Toxic
- IC50 [6]: > 100 µM
- Activity [7]: Non-Toxic
- IC50 [8]: > 100 µM
- Activity [9]: inactive
- Activity [10]: Non-Toxic
- Activity [11]: Active
- MRT [12]: 17.9 h
- AUC(0-t) [13]: 71400 ng·h/mL
- bioavailability [14]: 65.5%
- Cmax [15]: 9310 ng/mL
- IC50 [16]: 60.5 µM
- IC50 [17]: 39.5 µM
- Activity [18]: Active
